Assay results published in ChEMBL document CHEMBL3797089, “Morusin Induces TRAIL Sensitization by Regulating EGFR and DR5 in Human Glioblastoma Cells” (J Nat Prod, 2016).
Activity calls are given as the source filed them. The calls are words filed in the database; no cut-off is given here.

What was measured:
U-87 MG [1] = assay: Induction of DR5 expression in human U87MG cells at 25 uM by Western blot analysis; type: functional, cell-based; conditions: U-87MG ATCC, TDE = time-dependent effect
Procedure, shortened: (§1)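 Time course: U87MG and U373MG cells held at 25 μM morusin for the times indicated. Extracts immunoblotted (cIAP1 or DR5), with β-actin as loading control.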

T98G [2] = assay: Cytotoxicity against human T98G cells assessed as reduction in cell viability after 24 hrs by MTT assay; type: functional, cell-based
Procedure, shortened: (§2)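 Seeded 3–5 × 10^3 cells/well, treated the next day with a range of morusin (DMSO stock) for 24 h, 37 °C, 5% CO2. Then fresh medium with 1 mg/mL MTT for 2 h at 37 °C, lysis buffer overnight at 37 °C, OD 570 nm. Mean ± SD from at least three independent experiments in triplicate.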

U-251 [3] = assay: Effect on DR4 expression in human U251MG cells upto 25 uM after 24 hrs by Western blot analysis; type: functional, cell-based
Procedure, shortened: (§3)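 Cells exposed to a range of morusin concentrations for 24 h. Cell extracts immunoblotted for DR4, DR5, DcR1 and DcR2, with β-actin as internal control and HRP-conjugated secondary antibodies (1:5000).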

U-87 MG [4] = assay: Induction of DR5 expression in human U87MG cells at 25 uM after 24 hrs by FITC-conjugated flow cytometric analysis; type: functional, cell-based; conditions: U-87MG ATCC
Procedure, shortened: (§4)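 Cells given 25 μM morusin for 24 h, then stained on ice for 30 min with 0.5 μg/mL FITC-conjugated anti-DR4, anti-DR5 or isotype IgG in FACS buffer. Surface expression read by flow cytometry.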

U373 MG [5] = assay: Induction of DR5 expression in human U373MG cells at 25 uM by Western blot analysis; type: functional, cell-based; conditions: U-373MG ATCC, TDE = time-dependent effect; procedure, shortened: as §1
T98G [6] = assay: Cytotoxicity against human T98G cells assessed as reduction in cell viability measured up to 20 uM after 24 hrs by MTT assay in presence of TRAIL; type: functional
Procedure, shortened: (§5)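 MTT viability. 3–5 × 10^3 cells/well, treated the next day with TRAIL 100 ng/mL plus increasing morusin concentrations for 24 h. 1 mg/mL MTT for 2 h at 37 °C, lysis overnight, OD 570 nm. Living-cell fractions were used for combination index analysis. Mean ± SD, at least three independent experiments.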

T98G [7] = assay: Induction of apoptosis in human T98G cells assessed as increase in cleaved caspase 3 levels at 2.5 uM after 24 hrs by Western blot analysis in presence of TRAIL; type: functional, cell-based
Procedure, shortened: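 U87MG and T98G given TRAIL 25 ng/mL plus morusin 2.5 μM together for 24 h; single-agent arms used TRAIL 50 ng/mL or morusin 5 μM. Lysates immunoblotted for cleaved caspase 3, 8, 9 and cleaved PARP, with β-actin as internal control.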

T98G [8] = assay: Reduction of EGFR expression in human T98G cells at 25 uM after 24 hrs by Western blot analysis; type: functional, cell-based
Procedure, shortened: (§6)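 LN18, U87MG, T98G, U251MG and U373MG glioblastoma cells were exposed to morusin for 24 h. Cells were maintained in DMEM, MEM or RPMI with 10% FBS at 37 °C and 5% CO2. Whole-cell lysates were Western blotted for receptor proteins, with β-actin as internal control.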

[9] = target: Epidermal growth factor receptor (Homo sapiens) (UniProt P00533); assay: Inhibition of EGFR phosphorylation in human U87MG cells measured up to 25 uM after 24 hrs by Western blot analysis; type: cell-based; conditions: U-87MG ATCC
Procedure, shortened: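 Cells grown in MEM (U87MG) or RPMI (U373MG) with 10% FBS, 5% CO2, 37 °C. Treated for 24 h with the indicated concentrations of morusin (DMSO stock). Whole-cell lysates immunoblotted for phosphorylated and total proteins, with β-actin as internal control.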

LN-18 [10] = assay: Effect on DcR1 expression in human LN18 cells upto 25 uM after 24 hrs by Western blot analysis; type: functional, cell-based; procedure, shortened: as §3
[11] = Cytotoxicity against human U251MG cells assessed as reduction in cell viability measured up to 20 uM after 24 hrs by MTT assay in presence of TRAIL; type: functional, U-251; procedure, shortened: as §5
U373 MG [12] = assay: Effect on cIAP1 expression in human U373MG cells at 12 to 25 uM after 24 hrs by Western blot analysis; type: functional, cell-based; conditions: U-373MG ATCC
Procedure, shortened: (§7)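 U87MG and U373MG exposed to a range of morusin concentrations for 24 h. Whole-cell extracts immunoblotted for cIAP1, with β-actin as internal control.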

U-87 MG [13] = assay: Induction of DR5 expression in human U87MG cells after 24 hrs by Western blot analysis; type: functional, cell-based; conditions: U-87MG ATCC; procedure, shortened: as §3
[14] = Cytotoxicity against human U87MG cells transfected DR5 siRNA assessed as cell death after 24 hrs by MTT assay in presence of TRAIL; type: functional, U-87MG ATCC
Procedure, shortened: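 U87MG cells were transiently transfected with scrambled control or DR5 siRNA by lipofection. At 48 h after transfection they were cotreated with TRAIL at 50 ng/mL and test compound at 20 μM for 24 h. Viability was read by MTT: 1 mg/mL for 2 h at 37 °C, lysis overnight, OD at 570 nm. Data are mean ± SD from ≥3 independent experiments.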

[15] = Reduction of EGFR expression in human LN18 cells at 25 uM after 24 hrs by Western blot analysis; type: functional, cell-based; conditions: LN-18; procedure, shortened: as §6
[16] = Reduction of survivin mRNA expression in human U87MG cells after 24 hrs by RT-qPCR analysis; type: functional, cell-based; conditions: U-87MG ATCC
Procedure, shortened: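 U87MG cells were treated with graded morusin for 24 h. Total RNA was extracted with TRI Reagent, and 1 μg was reverse transcribed. XIAP and survivin mRNA were quantified by RT-qPCR, normalized to GAPDH. Results are mean ± SD from at least three independent experiments; unpaired t-test.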

[17] = Reduction of survivin expression in human U87MG cells at 25 uM by Western blot analysis; type: functional, cell-based; conditions: U-87MG ATCC, TDE = time-dependent effect
Procedure, shortened: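 Time course: U87MG and U373MG cells were exposed to 25 μM morusin for the indicated times. Whole-cell extracts were Western blotted, with β-actin as internal control.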

U373 MG [18] = assay: Effect on DcR1 expression in human U373MG cells upto 25 uM after 24 hrs by Western blot analysis; type: functional, cell-based; conditions: U-373MG ATCC; procedure, shortened: as §3
U-87 MG [19] = assay: Effect on cIAP1 expression in human U87MG cells at 12 to 25 uM after 24 hrs by Western blot analysis; type: functional, cell-based; conditions: U-87MG ATCC; procedure, shortened: as §7
[20] = Cytotoxicity against human U87MG cells assessed as cell death after 24 hrs by MTT assay in presence of TRAIL; type: functional, U-87MG ATCC
Procedure, shortened: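 U87MG cells (MEM, 10% FBS) were seeded at (3−5) × 10^3 cells/well and treated 1 day later with TRAIL at 100 ng/mL plus graded test compound for 24 h. Fresh medium with 1 mg/mL MTT was added for 2 h at 37 °C, then lysis buffer overnight at 37 °C, and OD was read at 570 nm. Data are mean ± SD from ≥3 independent experiments in triplicate.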

[21] = Cytotoxicity against human U251MG cells assessed as reduction in cell viability after 24 hrs by MTT assay; type: functional, cell-based; conditions: U-251, 24 h; procedure, shortened: as §2
[22] = Reduction of PDGFR expression in human U87MG cells at 25 uM after 24 hrs by Western blot analysis; type: functional, cell-based; conditions: U-87MG ATCC; procedure, shortened: as §6
U-251 [23] = assay: Induction of DR5 expression in human U251MG cells at 25 uM after 24 hrs by FITC-conjugated flow cytometric analysis; type: functional, cell-based; procedure, shortened: as §4
LN-18 [24] = assay: Induction of DR5 expression in human LN18 cells after 24 hrs by Western blot analysis; type: functional, cell-based; procedure, shortened: as §3

Epidermal growth factor receptor (Homo sapiens), sequence (P00533 whole entry): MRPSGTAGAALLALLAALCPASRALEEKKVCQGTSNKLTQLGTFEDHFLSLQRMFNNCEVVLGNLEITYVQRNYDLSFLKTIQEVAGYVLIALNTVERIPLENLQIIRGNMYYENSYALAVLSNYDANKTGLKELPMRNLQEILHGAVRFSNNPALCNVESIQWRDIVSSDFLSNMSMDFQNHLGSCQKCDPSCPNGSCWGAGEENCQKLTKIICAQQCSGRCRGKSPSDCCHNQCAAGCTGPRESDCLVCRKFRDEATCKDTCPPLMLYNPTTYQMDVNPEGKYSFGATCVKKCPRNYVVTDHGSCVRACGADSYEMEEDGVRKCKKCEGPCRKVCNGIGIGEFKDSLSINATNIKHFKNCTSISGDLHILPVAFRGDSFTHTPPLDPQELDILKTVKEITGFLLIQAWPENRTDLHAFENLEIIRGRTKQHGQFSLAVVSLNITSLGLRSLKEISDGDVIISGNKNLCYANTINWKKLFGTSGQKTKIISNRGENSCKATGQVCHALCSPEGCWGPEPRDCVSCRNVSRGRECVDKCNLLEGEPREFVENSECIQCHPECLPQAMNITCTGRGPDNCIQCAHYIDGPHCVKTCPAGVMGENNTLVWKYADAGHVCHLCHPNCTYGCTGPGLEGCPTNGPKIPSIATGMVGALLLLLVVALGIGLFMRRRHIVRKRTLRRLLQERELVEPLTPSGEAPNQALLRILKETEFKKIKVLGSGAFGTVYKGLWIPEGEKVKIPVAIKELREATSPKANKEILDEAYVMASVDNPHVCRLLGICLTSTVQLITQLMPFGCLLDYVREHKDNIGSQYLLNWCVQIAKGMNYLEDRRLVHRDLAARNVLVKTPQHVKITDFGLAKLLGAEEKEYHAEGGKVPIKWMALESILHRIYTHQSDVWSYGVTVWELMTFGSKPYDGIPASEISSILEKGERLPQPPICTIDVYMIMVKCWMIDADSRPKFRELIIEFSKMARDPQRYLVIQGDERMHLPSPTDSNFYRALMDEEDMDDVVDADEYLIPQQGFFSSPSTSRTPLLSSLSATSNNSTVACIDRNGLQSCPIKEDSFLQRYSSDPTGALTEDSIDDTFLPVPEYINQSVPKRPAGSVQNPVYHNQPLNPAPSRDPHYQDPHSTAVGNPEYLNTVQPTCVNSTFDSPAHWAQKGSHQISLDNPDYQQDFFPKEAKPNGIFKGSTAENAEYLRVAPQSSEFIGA

Compound: CC(C)=CCc1c(-c2ccc(O)cc2O)oc2c3c(cc(O)c2c1=O)OC(C)(C)C=C3 [MORUSIN]
- Activity (U-87 MG [1]): tde
- IC50 (T98G [2]): 24 µM
- Activity (U-251 [3]): inactive
- Activity (U-87 MG [4]): Active
- Activity (U373 MG [5]): tde
- CI (T98G [6]): <0.8
- Activity (T98G [7]): Active
- Activity (T98G [8]): Active
- inhibition [9]: Active
- Activity (LN-18 [10]): inactive
- CI [11]: <0.8
- Activity (U373 MG [12]): inactive
- Activity (U-87 MG [13]): Dose-dependent effect
- Activity [14]: 10%
- Activity [15]: Active
- Activity [16]: Dose-dependent effect
- inhibition [17]: tde
- Activity (U373 MG [18]): inactive
- Activity (U-87 MG [19]): inactive
- Activity [20]: 29%
- IC50 [21]: 24 µM
- Activity [22]: Active
- Activity (U-251 [23]): Active
- Activity (LN-18 [24]): Dose-dependent effect
